Measured values from ChEMBL document CHEMBL4257504, “Tricyclic xanthine derivatives containing a basic substituent: adenosine receptor affinity and drug-related properties” (Medchemcomm, 2018).
Converted amounts (≈) assume the structure as drawn.

Assays:
[1] = target: T1, Adenosine receptor A2b (Homo sapiens, UniProt P29275); assay: Displacement of [3H]PSB-603 from human adenosine A2B receptor expressed in CHO cell membranes
T1 sequence (P29275 whole entry): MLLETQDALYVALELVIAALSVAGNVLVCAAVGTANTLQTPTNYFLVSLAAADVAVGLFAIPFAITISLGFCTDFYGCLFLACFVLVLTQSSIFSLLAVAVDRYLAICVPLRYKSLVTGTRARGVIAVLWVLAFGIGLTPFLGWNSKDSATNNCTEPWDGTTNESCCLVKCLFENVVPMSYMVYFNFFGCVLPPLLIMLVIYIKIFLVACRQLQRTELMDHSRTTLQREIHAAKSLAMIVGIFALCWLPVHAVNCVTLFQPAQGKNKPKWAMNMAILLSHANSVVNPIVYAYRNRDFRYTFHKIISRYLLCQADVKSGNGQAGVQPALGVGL

[2] = target: T2, Adenosine receptor A3 (Homo sapiens, UniProt P0DMS8); assay: Displacement of [3H]PSB-11 from human adenosine A3 receptor expressed in CHO cell membranes
T2 sequence (P0DMS8 whole entry): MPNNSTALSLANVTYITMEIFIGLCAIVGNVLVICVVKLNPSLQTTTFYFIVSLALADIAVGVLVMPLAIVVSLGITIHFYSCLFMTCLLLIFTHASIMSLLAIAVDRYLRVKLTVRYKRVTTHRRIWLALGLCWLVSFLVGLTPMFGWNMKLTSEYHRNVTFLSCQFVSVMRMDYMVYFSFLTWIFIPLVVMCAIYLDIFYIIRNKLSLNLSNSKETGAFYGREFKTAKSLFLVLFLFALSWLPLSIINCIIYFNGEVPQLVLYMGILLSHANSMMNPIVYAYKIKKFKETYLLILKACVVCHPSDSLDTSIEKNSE
How it was run: (§1)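 Membranes from CHO cells recombinantly expressing human A2B or A3 receptor. Radioligands are [3H]PSB-603 for A2B and [3H]PSB-11 for A3. Competition curves use six to ten test-compound concentrations spanning three orders of magnitude, with at least three independent experiments.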

[3] = Solubility of compound in water after over night incubation by UV spectroscopic method; assay type: physicochemical
How it was run: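 Compound (10 mg, basic form) is suspended in 2 mL water, boiled 5 min, left overnight at 20 °C and filtered. The filtrate is diluted 10–80-fold in MeOH and read by UV in 90% MeOH/H2O. Concentration comes from seven-point standard curves (10^-3 to 10^-1 mg/mL) by linear regression, multiplied by the dilution factor.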

[4] = target: Adenosine receptor A2a (Rattus norvegicus, UniProt P30543); assay: Displacement of [3H]MSX-2 from adenosine A2A receptor in rat brain striatal membranes; assay type: cell membranes, Striatum, Membrane
Chain of Adenosine receptor A2a (P30543 whole entry): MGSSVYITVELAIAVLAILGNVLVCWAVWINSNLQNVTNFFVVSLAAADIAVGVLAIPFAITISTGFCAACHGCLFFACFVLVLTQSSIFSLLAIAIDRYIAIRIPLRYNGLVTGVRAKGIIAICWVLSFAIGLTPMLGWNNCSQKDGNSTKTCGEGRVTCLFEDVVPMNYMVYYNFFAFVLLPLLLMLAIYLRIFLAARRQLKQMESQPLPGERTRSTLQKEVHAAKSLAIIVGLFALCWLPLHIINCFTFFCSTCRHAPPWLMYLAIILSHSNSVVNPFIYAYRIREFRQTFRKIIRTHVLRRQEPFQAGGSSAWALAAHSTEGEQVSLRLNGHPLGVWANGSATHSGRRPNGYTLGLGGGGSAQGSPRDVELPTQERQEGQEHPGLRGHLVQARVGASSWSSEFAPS
How it was run: (§2)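 Membrane radioligand binding: A1 in rat brain cortical membranes and A2A in rat brain striatal membranes, with human A1 and A2A in recombinant CHO cell membranes. Radioligands are [3H]CCPA for A1 and [3H]MSX-2 for A2A. Full concentration-inhibition curves use six to ten concentrations spanning three orders of magnitude, with at least three independent experiments.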

[5] = target: T3, Adenosine receptor A1 (Rattus norvegicus, UniProt P25099); assay: Displacement of [3H]CCPA from adenosine A1 receptor in rat brain cortical membranes; assay type: cell membranes
T3 sequence (P25099 whole entry): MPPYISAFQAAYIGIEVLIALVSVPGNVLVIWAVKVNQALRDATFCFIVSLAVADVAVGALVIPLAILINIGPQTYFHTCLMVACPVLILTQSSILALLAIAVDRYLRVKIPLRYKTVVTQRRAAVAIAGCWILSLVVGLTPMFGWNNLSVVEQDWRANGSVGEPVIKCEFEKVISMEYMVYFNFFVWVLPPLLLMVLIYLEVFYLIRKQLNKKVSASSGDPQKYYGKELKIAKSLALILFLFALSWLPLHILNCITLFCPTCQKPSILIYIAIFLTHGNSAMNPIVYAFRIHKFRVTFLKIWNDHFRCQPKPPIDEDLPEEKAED
How it was run: as §2

[6] = (§3) Drug level in rat liver microsomes treated with 2-(4-(2-(1,3-Dibutyl-2,4-dioxo-1,2,3,4,7,8-hexahydropyrimido[2,1-f]purin-9(6H)-yl)ethyl)phenoxy)-N-(3-(diethylamino)propyl)-acetamide at 50 uM preincubated for 5 mins followed by addition of NADPH regenerating system and measured after 120 mins by UPLC/MS analysis; assay type: ADME, microsome; details: 2 h
How it was run: (§4)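 Incubations use pooled human (adult male and female) or rat liver microsomes at 1 mg/ml in 0.1 M Tris-HCl pH 7.4 with compound at 50 μM. After 5 min preincubation at 37 °C, an NADPH regenerating system is added to start the reaction. Cold methanol stops it at 120 min; samples are centrifuged and the supernatant analysed by UPLC/MS.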

[7] = as §3, with “in human” for “in rat”; assay type: ADME, microsome; details: 2 h
How it was run: as §4

[8] = target: T1, Adenosine receptor A2b; assay: […] from human adenosine A2B receptor expressed in CHO cell membranes; details: in the assay text read “[3H]PSB-603” for “[3H]PSB-602”
How it was run: as §1

[9] = target: Adenosine receptor A2a (Rattus norvegicus) (UniProt P30543); assay: Displacement of [3H]MSX-2 from adenosine A2A receptor in rat brain striatal membranes at 1 uM relative to control; assay type: cell membranes; details: Striatum, Membrane
Chain of Adenosine receptor A2a (Rattus norvegicus) (P30543 whole entry): as the sequence (P30543 whole entry) above

[10] = target: T4, Adenosine receptor A1 (Rattus norvegicus) (UniProt P25099); assay: Displacement of [3H]CCPA from adenosine A1 receptor in rat brain cortical membranes at 1 uM relative to control; assay type: cell membranes
T4 sequence (whole entry): T3 sequence (P25099 whole entry)

[11] = target: T5, Adenosine receptor A2b (Homo sapiens) (UniProt P29275); assay: Displacement of [3H]PSB-603 from human adenosine A2B receptor expressed in CHO cell membranes at 1 uM relative to control
T5 sequence (whole entry): T1 sequence (P29275 whole entry)

[12] = target: T6, Adenosine receptor A3 (Homo sapiens) (UniProt P0DMS8); assay: Displacement of [3H]PSB-11 from human adenosine A3 receptor expressed in CHO cell membranes at 1 uM relative to control
T6 sequence (whole entry): T2 sequence (P0DMS8 whole entry)

[13] = target: Cytochrome P450 3A4 (Homo sapiens, UniProt P08684); assay: Inhibition of recombinant human CYP3A4 by bioluminescence method; assay type: ADME
Chain of Cytochrome P450 3A4 (P08684 whole entry): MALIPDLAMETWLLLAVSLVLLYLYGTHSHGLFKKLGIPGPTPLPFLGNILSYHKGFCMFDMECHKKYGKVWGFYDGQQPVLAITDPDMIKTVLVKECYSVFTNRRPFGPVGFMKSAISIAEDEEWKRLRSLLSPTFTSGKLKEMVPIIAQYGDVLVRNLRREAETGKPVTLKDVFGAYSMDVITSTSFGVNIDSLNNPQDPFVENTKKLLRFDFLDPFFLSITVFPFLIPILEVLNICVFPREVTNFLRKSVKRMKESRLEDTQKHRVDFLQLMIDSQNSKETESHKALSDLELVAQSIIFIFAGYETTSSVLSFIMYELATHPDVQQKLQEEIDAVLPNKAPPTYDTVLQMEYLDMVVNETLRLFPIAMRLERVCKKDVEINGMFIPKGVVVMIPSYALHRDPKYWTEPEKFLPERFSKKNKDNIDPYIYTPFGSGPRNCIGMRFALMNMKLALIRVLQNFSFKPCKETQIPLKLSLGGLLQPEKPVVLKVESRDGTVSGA

[14] = Metabolic stability in rat liver microsomes at 50 uM preincubated for 5 mins followed by addition of NADPH regenerating system and measured after 120 mins by UPLC/MS analysis; assay type: ADME, microsome; details: 2 h
How it was run: as §4

[15] = tested on: HEK293; assay: Cytotoxicity against HEK293 cells assessed as decrease in cell viability after 48 hrs by formazan dye-based EZ4U assay; details: Homo sapiens, HEK293, 48 h
How it was run: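 HEK-293 cells are seeded at 1 × 10^4 per well and grown 24 h to 60% confluence. Compounds (25 mM DMSO stocks) are diluted into medium at final 0.1–250 μM, with DMSO ≤1%, and left 48 h.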

[16] = Metabolic stability in human liver microsomes at 50 uM preincubated for 5 mins followed by addition of NADPH regenerating system and measured after 120 mins by UPLC/MS analysis; assay type: ADME, microsome; details: 2 h
How it was run: as §4

[17] = target: T2, Adenosine receptor A3; assay: Binding affinity to human adenosine A3 receptor by radioligand displacement assay
How it was run: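 Membranes from CHO cells recombinantly expressing human A2B or A3 receptor. Competition curves use six to ten test-compound concentrations spanning three orders of magnitude, with at least three independent experiments.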

SMILES	Ki [1]	Ki [2]	Ki [4]	Ki [5]	Ki [8]	other results
CCCCn1c(=O)c2c(nc3n2CCCN3CCc2ccc(OCC(=O)NCCN(CC)CC)cc2)n(CCCC)c1=O	113 nM	155 nM	242 nM	50.7 nM	–	solubility [3]: 189 µM (≈ 113 µg/mL)
CCCCn1c(=O)[nH]c2nc3n(c2c1=O)CCCN3CCc1ccc(OCC(=O)NCCCN(CC)CC)cc1	–	–	–	–	–	Drug metabolism [6]: Metabolite_Detected
CCCCn1c(=O)c2c(nc3n2CCCN3CCc2ccc(OCC(=O)NCCCNCC)cc2)n(CCCC)c1=O	–	–	–	–	–	Drug metabolism [7]: Metabolite_Detected; Drug metabolism [6]: Metabolite_Detected
CCCn1c(=O)c2c(nc3n2CCCN3CCc2ccc(OCC(=O)NCc3cccc(OC)c3)cc2)n(CCC)c1=O	–	> 1000 nM	> 10000 nM	> 10000 nM	> 1000 nM	inhibition [9]: 37%; inhibition [10]: 22%; inhibition [11]: 39%; inhibition [12]: 28%
CCCCn1c(=O)c2c(nc3n2CCCN3CCc2ccc(OCC(=O)NCc3ccc(F)cc3)cc2)n(CCCC)c1=O	–	> 1000 nM	> 10000 nM	1010 nM	> 1000 nM	inhibition [9]: 32%; inhibition [11]: 43%; inhibition [12]: 40%
CCCCn1c(=O)c2c(nc3n2CCCN3CCc2ccc(OCC(=O)NCCN3CCCC3)cc2)n(CCCC)c1=O	66.3 nM	204 nM	455 nM	36.6 nM	–	inhibition (INH) ([13]; human, recombinant enzyme): Not Active; Stability [14]: Stable; IC50 [15]: 23400 nM; Stability [16]: Stable
CCCn1c(=O)c2c(nc3n2CCCN3CCc2ccc(OCC(=O)NCCN3CCCC3)cc2)n(CCC)c1=O	193 nM	509 nM	551 nM	113 nM	–	–
CCCn1c(=O)c2c(nc3n2CCCN3CCc2ccc(OCC(=O)NCc3ccc(Cl)cc3)cc2)n(CCC)c1=O	–	1090 nM	> 10000 nM	> 10000 nM	> 1000 nM	inhibition [9]: 24%; inhibition [10]: 18%; inhibition [11]: -4%
CCCn1c(=O)c2c(nc3n2CCCN3CCc2ccc(OCC(=O)NCCCNC3CCCCC3)cc2)n(CCC)c1=O	306 nM	458 nM	335 nM	145 nM	–	–
CCCCn1c(=O)c2c(nc3n2CCCN3CCc2ccc(OCC(=O)NCCCN(CC)CC)cc2)n(CCCC)c1=O	–	248 nM	318 nM	24.8 nM	126 nM	IC50 [13]: 230 nM; solubility [3]: 632 µM (≈ 385 µg/mL); IC50 [15]: 27300 nM
CCCn1c(=O)c2[nH]c(C34CC5CC(CC3C5)C4)nc2n(CCC)c1=O [ROLOFYLLINE]	–	–	–	–	–	Ki [17]: 4390 nM
CCCn1c(=O)c2c(nc3n2CCCN3CCc2ccc(OCC(=O)NCCCN(CC)CC)cc2)n(CCC)c1=O	340 nM	> 1000 nM	303 nM	136 nM	–	solubility [3]: 823 µM (≈ 479 µg/mL); inhibition [12]: 36%
CCCCn1c(=O)n(CCC(C)O)c(=O)c2c1nc1n2CCCN1CCc1ccc(OCC(=O)NCCCN(CC)CC)cc1 (centres undefined)	–	–	–	–	–	Drug metabolism [7]: Metabolite_Detected; Drug metabolism [6]: Metabolite_Detected
CCCn1c(=O)c2c(nc3n2CCCN3CCc2ccc(OCC(=O)NCCN(CC)CC)cc2)n(CCC)c1=O	–	508 nM	271 nM	120 nM	179 nM	solubility [3]: 1080 µM (≈ 615 µg/mL)
CCCCn1c(=O)c2c(nc3n2CCCN3CCc2ccc(OCC(=O)NCCC(=O)O)cc2)n(CCCC)c1=O	–	–	–	–	–	Drug metabolism [7]: Metabolite_Detected; Drug metabolism [6]: Metabolite_Detected
